Measured values reported in ChEMBL document CHEMBL3259691, “Synthesis and cytotoxic activity of nitric oxide-releasing isosteviol derivatives” (Bioorg Med Chem Lett, 2014).

Tests used:
[1] = Cytotoxicity against mouse B16F10 cells after 48 hrs by MTT assay; type: functional, cell-based; details: B16-F10, 48 h
Procedure, shortened: (§1)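 Cells seeded in 96-well plates, exposed to compounds at various concentrations for 48 h at 37°C, 5% CO2. MTT (0.5 mg/mL) then added for 4 h, supernatant removed, formazan dissolved in DMSO, absorbance read at 570 nm. Percent inhibition of proliferation calculated per concentration; IC50 derived from dose-dependent response.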

HepG2 = experiment: Cytotoxicity against human HepG2 cells after 48 hrs by MTT assay; type: functional, cell-based; details: HepG2, 48 h; procedure, shortened: as §1

Row | Compound | IC50 [1] [µM] | IC50 (HepG2) [µM]
1 | C[C@@]12CC[C@@H]3[C@@](CC[C@H]4[C@@]3(C)CCC[C@@]4(C)C(=O)NCC(=O)OCCOc3no[n+]([O-])c3S(=O)(=O)c3ccccc3)(CC(=O)O1)C2 | 3.52 | 
2 | C[C@@]12CC[C@@H]3[C@@](CC[C@H]4[C@@]3(C)CCC[C@@]4(C)C(=O)NCC(=O)OCCOc3no[n+]([O-])c3S(=O)(=O)c3ccccc3)(CC1=O)C2 | 2.76 | > 50
3 | C[C@@]12CC[C@@H]3[C@@](CC[C@H]4[C@@]3(C)CCC[C@@]4(C)C(=O)NCC(=O)OCCCOc3no[n+]([O-])c3S(=O)(=O)c3ccccc3)(CC1=O)C2 | 8.06 | 
4 | C[C@@]12CC[C@@H]3[C@@](CC[C@H]4[C@@]3(C)CCC[C@@]4(C)C(=O)NCC(=O)OCC#CCOc3no[n+]([O-])c3S(=O)(=O)c3ccccc3)(CC1=O)C2 | 0.25 | 4.24
5 | C[C@@]12CC[C@@H]3[C@@](CC[C@H]4[C@@]3(C)CCC[C@@]4(C)C(=O)NCC(=O)OCCCOc3no[n+]([O-])c3S(=O)(=O)c3ccccc3)(CC(=O)O1)C2 | 2.05 | 
6 | C[C@]12CC[C@@H]3[C@](CC[C@H]4[C@@]3(C)CCC[C@@]4(C)C(=O)NCC(=O)OCCCCOc3no[n+]([O-])c3S(=O)(=O)c3ccccc3)(C1)C(C=O)O2 (some centres not stated) | 5.21 | 
7 | C=C1C(=O)[C@@]2(C)CC[C@@H]3[C@]1(CC[C@H]1[C@@]3(C)CCC[C@@]1(C)C(=O)NCC(=O)OCCOc1no[n+]([O-])c1S(=O)(=O)c1ccccc1)C2 | 1.01 | 7.13
8 | C=C1C(=O)[C@@]2(C)CC[C@@H]3[C@]1(CC[C@H]1[C@@]3(C)CCC[C@@]1(C)C(=O)NCC(=O)OCCCOc1no[n+]([O-])c1S(=O)(=O)c1ccccc1)C2 | 0.016 | 38.6
9 | C=C[C@]12CC[C@H]3[C@@](C)(CCC[C@@]3(C)C(=O)O)[C@@H]1CC[C@](C)(COC(=O)CCC(=O)OCCOc1no[n+]([O-])c1S(=O)(=O)c1ccccc1)C2 | 1.98 | 6.44
10 | C=C[C@]12CC[C@H]3[C@@](C)(CCC[C@@]3(C)C(=O)O)[C@@H]1CC[C@](C)(COC(=O)CCC(=O)OCCCOc1no[n+]([O-])c1S(=O)(=O)c1ccccc1)C2 | > 50 | 
11 | C=C[C@]12CC[C@H]3[C@@](C)(CCC[C@@]3(C)C(=O)O)[C@@H]1CC[C@](C)(COC(=O)CCC(=O)OCC#CCOc1no[n+]([O-])c1S(=O)(=O)c1ccccc1)C2 | 3.84 | 7.54
12 | COC(=O)[C@]1(C)CCC[C@@]2(C)[C@@H]3CC[C@@]4(C)C[C@]3(CC[C@@H]21)C/C4=N\OC(=O)CCC(=O)OCCOc1no[n+]([O-])c1S(=O)(=O)c1ccccc1 |  | 30.2
13 | COC(=O)[C@]1(C)CCC[C@@]2(C)[C@@H]3CC[C@@]4(C)C[C@]3(CC[C@@H]21)C/C4=N\OC(=O)CCC(=O)OCCCOc1no[n+]([O-])c1S(=O)(=O)c1ccccc1 |  | 33.4
14 | COC(=O)[C@]1(C)CCC[C@@]2(C)[C@@H]3CC[C@@]4(C)C[C@]3(CC[C@@H]21)C/C4=N\OC(=O)CCC(=O)OCCCCOc1no[n+]([O-])c1S(=O)(=O)c1ccccc1 |  | 5.16
15 | COC(=O)[C@]1(C)CCC[C@@]2(C)[C@@H]3CC[C@@]4(C)C[C@]3(CC[C@@H]21)C/C4=N\OC(=O)CCC(=O)OCCOCCOc1no[n+]([O-])c1S(=O)(=O)c1ccccc1 | 2.12 | 2.75
16 | COC(=O)[C@]12CCC(C)(C)C[C@H]1[C@H]1C(=O)C=C3[C@@]4(C)C=C(C#N)C(=O)C(C)(C)[C@@H]4CC[C@@]3(C)[C@]1(C)CC2 [BARDOXOLONE METHYL] | 5.85 | 4.99
17 | CC[C@@]1(O)C(=O)OCc2c1cc1n(c2=O)Cc2cc3ccccc3nc2-1 [CAMPTOTHECIN] | 2.78 | 
18 | C[C@@]12CC[C@@H]3[C@@](CC[C@H]4[C@@]3(C)CCC[C@@]4(C)C(=O)O)(CC1=O)C2 [ISOSTEVIOL] | > 100 | > 100
